Bioassay records from PubChem.
The entries come from a sample that favours hits as a whole.
TLR4-MyD88 BLA = TLR4-MyD88 interaction inhibition in cells; AID 861; actives 0.18% (n = 200,000); O00206+Q99836; inhibition, % at 8.4 µM; HeLa CL3-4 TLR4/MyD88 BLA complementation, FRET ratio; in the data active = inhibition above about 25%
NOD2 RIPK2 PPI = NOD2-RIPK2 protein interaction inhibition; AID 624267; inhibition, % at 4.98 µM; actives 0.38% (n = 360,000); CHO BLA complementation NOD2-RIPK2, CCF4 ratio; O43353; in the data active = inhibition above about 21%
CHOP inh = CHOP inhibition in unfolded protein response. CHO-K1 CHOP-promoter luciferase, tunicamycin-induced, 15-18 h. inhibition, % at 10 µM. actives 3.8% (n = 220,000);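 active = compounds that reduced the stress-induced luciferase reporter signal by more than about 70% of percent inhibition, limit read from the data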
TLR9-MyD88 block = blocks human TLR9 binding to MyD88; Q9NR96+Q99836; CHO BLA complementation TLR9-MyD88, CCF4 FRET ratio; actives 0.21% (n = 340,000); inhibition, % at 4.98 µM;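 active = inhibition above the mean over all tested compounds plus 3 SD, cut at about 21% in these data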
Target sequence (Q99836 whole entry, looked up): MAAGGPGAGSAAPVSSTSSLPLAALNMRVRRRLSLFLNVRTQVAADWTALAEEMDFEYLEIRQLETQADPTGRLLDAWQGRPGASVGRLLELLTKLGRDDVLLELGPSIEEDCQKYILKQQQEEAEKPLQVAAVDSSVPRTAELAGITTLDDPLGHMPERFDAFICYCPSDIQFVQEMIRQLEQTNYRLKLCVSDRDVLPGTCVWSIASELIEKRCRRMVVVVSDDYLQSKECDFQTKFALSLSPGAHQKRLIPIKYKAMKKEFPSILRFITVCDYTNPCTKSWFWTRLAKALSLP
Target sequence (Q9NR96 whole entry, looked up): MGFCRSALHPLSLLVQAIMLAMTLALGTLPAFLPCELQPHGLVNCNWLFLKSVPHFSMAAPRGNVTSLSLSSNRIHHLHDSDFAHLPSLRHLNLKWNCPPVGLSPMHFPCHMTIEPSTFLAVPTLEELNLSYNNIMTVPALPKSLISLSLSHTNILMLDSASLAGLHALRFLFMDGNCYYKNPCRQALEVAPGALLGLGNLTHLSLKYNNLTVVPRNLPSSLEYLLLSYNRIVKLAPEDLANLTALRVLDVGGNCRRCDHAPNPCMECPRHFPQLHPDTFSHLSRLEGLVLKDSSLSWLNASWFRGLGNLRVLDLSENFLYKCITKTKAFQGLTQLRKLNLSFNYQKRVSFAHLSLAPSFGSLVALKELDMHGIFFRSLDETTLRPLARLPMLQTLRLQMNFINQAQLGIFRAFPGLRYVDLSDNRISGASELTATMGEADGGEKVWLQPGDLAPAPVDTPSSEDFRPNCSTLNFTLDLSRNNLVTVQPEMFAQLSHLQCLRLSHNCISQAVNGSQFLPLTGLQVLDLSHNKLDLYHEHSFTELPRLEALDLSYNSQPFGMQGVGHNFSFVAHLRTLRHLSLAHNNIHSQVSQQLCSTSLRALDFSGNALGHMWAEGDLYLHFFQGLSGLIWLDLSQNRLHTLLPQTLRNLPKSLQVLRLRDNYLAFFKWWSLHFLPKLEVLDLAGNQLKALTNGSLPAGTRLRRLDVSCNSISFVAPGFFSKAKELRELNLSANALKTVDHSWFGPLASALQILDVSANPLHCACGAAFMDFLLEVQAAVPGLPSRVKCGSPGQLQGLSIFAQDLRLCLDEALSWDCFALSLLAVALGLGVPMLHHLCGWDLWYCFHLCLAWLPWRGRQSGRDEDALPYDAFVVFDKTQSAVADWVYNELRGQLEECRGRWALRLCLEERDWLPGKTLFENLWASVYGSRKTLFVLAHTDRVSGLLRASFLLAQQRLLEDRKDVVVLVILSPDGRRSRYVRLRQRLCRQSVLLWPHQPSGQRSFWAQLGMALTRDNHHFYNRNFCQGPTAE
UPR XBP1 act = adaptive UPR (XBP1) activation; activation, % at 20 µM; actives 0.33% (n = 330,000); CHO-XBP1 luciferase reporter, IRE1-XBP1 UPR activation, luminescence; percent of tunicamycin response, DMSO as zero;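 active = versus positive control, 20 µM dose yields 30% or more activation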
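Material: CHO cell line with stable XBP1 luciferase reporter; buffer or medium: F12 medium containing 10% fetal bovine serum; compound: single point, 20 µM final compound, 1% DMSO; incubation: 6 h treatment, 37 °C; measured by: glow luminescence from Steady-Glo reagent; evaluation: activation, % of tunicamycin; control set: tunicamycin high, DMSO low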
CHOP UPR activ = activators of apoptotic arm of unfolded protein response (CHOP) | CHO-CHOP luciferase reporter, UPR activation, luminescence; percent of tunicamycin response over DMSO baseline | activation, % at 10 µM | actives 0.34% (n = 330,000);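 active = at 10 µM dose, activation of 40% or more, normalized to positive control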
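System: CHO-CHOP luciferase reporter cell line; amount: 500 cells/well; buffer or medium: F12 medium containing 10% fetal bovine serum; incubation: 6 h compound exposure at 37 °C after overnight seeding; measured by: luciferase luminescence after 10 min with Steady-Glo reagent; evaluation: % reporter activation, DMSO baseline versus tunicamycin full activation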
TLR9-MyD88 conf = TLR9-MyD88 interaction inhibition, confirmation; actives 51% (n = 680); CHO TLR9/MyD88 BLA complementation, CCF4 FRET ratio; inhibition, % at 4.98 µM; shares compounds with TLR9-MyD88 block; AID 540250;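 active = mean inhibition across three repeats above about 21% taken from the earlier screen, limit read from the data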;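 note: blue over green emission ratio reports constitutive TLR9 MyD88 association via BLA complementation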
BLA nonselective = beta-lactamase reporter inhibition, counter-screen artifact; shares compounds with TLR9-MyD88 block; CHO-BLA cells, CCF4 FRET ratio, BLA reporter; inhibition, % at 4.98 µM; actives 7% (n = 680); AID 540251;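 active = mean inhibition above a 50% cutoff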;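 note: counterscreen of TLR9-MyD88 hits on CMV-driven BLA in CHO-K1 cells; higher means less blue over green ratio so more BLA blockade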
TLR9 CHO cytotox = CHO cell toxicity counter-screen for TLR9-MyD88 inhibitors; shares compounds with TLR9-MyD88 block; TLR9-MyD88 CHO cells cytotoxicity, luminescence; inhibition, % at 4.98 µM; actives 39% (n = 680); AID 588336; in the data active = inhibition above about 11%
Hits are given with their value; . = inactive; / = no result given.

SMILES | TLR4-MyD88 BLA | NOD2 RIPK2 PPI | CHOP inh | TLR9-MyD88 block | UPR XBP1 act | CHOP UPR activ | TLR9-MyD88 conf | BLA nonselective | TLR9 CHO cytotox
O=CN1CCN(C(=O)c2ccccc2Cl)CC1 | . | . | . | 44 | . | . | . | . | .
COc1cccc(C2C=C(c3ccc(Br)s3)Nc3ncnn32)c1OC (configuration not stated) | . | 31.4 | . | 27.4 | . | . | . | . | .
CC(C)(C)c1ccc(C(=O)Nc2ccc(Cl)cc2)cc1 | . | . | . | . | . | . | / | / | /
O=[N+]([O-])c1ccc(NN=Cc2cccc3ccccc23)nc1 | / | . | / | . | / | / | / | / | /
CCOC(=O)CNc1c(-c2ccc(F)cc2)nc2cnccn12 | . | . | / | 24.4 | . | . | . | . | .
Cc1ccc(C)c2nc3sc(C(=O)N4CCOCC4)c(N)c3cc12 | . | . | . | 21.6 | . | . | . | . | 25.8
NNC(=O)c1oc2nc(-c3cccs3)cc(-c3ccco3)c2c1N | / | . | / | 22 | . | . | . | . | .
CCCCCCCCN1C(=O)[C@H](CC(=O)N2CCOCC2)C[C@@]2(C(=O)OC)CC(C)(C)CC=C12 | / | . | / | / | / | / | / | / | /
CC(C)(C)OC(=O)N1CCC(NC(=O)c2[nH]cnc2C(=O)Nc2ccon2)CC1 | / | . | / | . | . | . | / | / | /
Cc1cccc(N2C(=O)/C(=C\c3ccc(OC(F)F)cc3)c3ccccc3C2=O)c1 | . | . | . | 50.1 | . | . | 45.2 | . | .
COC/C=C/C1=CC2=CC(=O)C(C)(OC(=O)c3ccco3)C(=O)C2=CO1 (configuration not stated) | / | / | . | / | . | . | / | / | /
Cc1ccc(S(=O)(=O)/N=C2/NC(=O)/C(=C/c3cc([N+](=O)[O-])ccc3O)S2)cc1 | / | . | / | 26.7 | . | . | . | . | .
CC1(C(=O)NS(=O)(=O)C2CC2)CCN(C(=O)c2ccccc2C(F)(F)F)C1 (configuration not stated) | / | . | / | / | / | / | / | / | /
C=CCn1nc2n(c1=O)-c1ccccc1SC2 | / | . | . | 22.7 | . | . | . | . | .
COc1cc(C(=O)NC2CCN(Cc3ccccc3)CC2)cc(Cl)c1OC | / | . | / | 25.7 | . | . | . | . | .
O=C(Nc1c(-c2ccccc2)[nH][nH]c1=O)c1ccc(Br)cc1 | / | . | / | / | / | / | / | / | /
O=C(Nc1ccc(N2CCCCCC2)cc1)c1ccccc1Cl | . | . | . | . | . | . | / | / | /
CC(C)=CCc1c2c(c3occ(-c4ccc(O)c(O)c4)c(=O)c3c1O)C=CC(C)(C)O2 | / | . | / | . | / | / | / | / | /
Cc1c(O)ccc2c(CN3CCN(CCO)CC3)cc(=O)oc12 | . | . | . | 27 | . | . | . | . | .
COc1ccc(C(=O)NCC(=O)N/N=C/C(C)=C/c2ccccc2)cc1OC | . | . | . | 20.9 | . | . | . | . | .
c1ccc(-c2nnc(-c3ccccc3)c(-c3c[nH]c4ccccc34)n2)cc1 | . | . | . | . | . | . | / | / | /
O=c1c2cc(C(F)(F)F)ccc2sn1-c1ccccc1 | / | . | / | 23 | / | / | 26 | . | 58
CCN(C(=O)COC(=O)CNS(=O)(=O)c1ccc(C)cc1)C1CCS(=O)(=O)C1 (configuration not stated) | / | . | / | . | / | / | / | / | /
Cc1ccc(S(=O)(=O)NCC(C)n2nc(C)cc2C)cc1 (configuration not stated) | / | . | / | . | . | . | / | / | /
COc1ccc(N=C2S/C(=C\c3ccc(OCC(=O)O)cc3)C(=O)N2CCc2c[nH]c3ccccc23)cc1 | . | . | . | . | . | . | / | / | /
SMILES | TLR4-MyD88 BLA | NOD2 RIPK2 PPI | CHOP inh | TLR9-MyD88 block | UPR XBP1 act | CHOP UPR activ | TLR9-MyD88 conf | BLA nonselective | TLR9 CHO cytotox
COc1ccc(-c2cc(C(=O)NCc3ccco3)c3ccccc3n2)c(OC)c1 | / | . | / | 32.7 | . | . | . | . | .
CCn1c(/C=C/c2cc[n+](C)cc2)nc2ccccc21 | / | . | / | 23.7 | . | . | . | . | .
CC(C)N(C(=O)CSc1nnc(Cn2nnc3ccccc32)n1C)C(C)C | . | . | . | . | . | . | / | / | /
COc1ccc(C=NNC(=S)Nc2ccc(F)cc2)cc1OC | / | . | / | . | / | / | / | / | /
CC(=N/O)/C(C)=N\NC(=O)c1ccccn1 | . | . | . | 53.5 | . | . | . | . | .
COC(=O)COc1ccc(S(=O)(=O)Nc2cc([N+](=O)[O-])ccc2C)cc1 | . | . | . | . | . | . | / | / | /
COc1ccc(C2=CC(c3ccco3)n3ncnc3N2)cc1 (configuration not stated) | . | 21 | . | 28 | . | . | . | . | .
COc1ccc(/C=C/C(=O)NC(=S)Nc2ccc(S(=O)(=O)Nc3ccc(OC)nn3)cc2)cc1 | . | . | . | 26.9 | . | . | . | . | .
NNc1nc2sc3c(c2c(=O)n1Cc1ccccc1)CCC3 | / | . | . | . | . | . | / | / | /
CCOc1cc(C2NN=C(c3ccc(C)cc3)S2)ccc1O (configuration not stated) | . | . | . | 21 | / | / | . | . | .
C[C@@H]1Cn2cnc(C(=O)Nc3cccc(Cl)c3)c2C(=O)N1 | / | . | / | . | / | / | / | / | /
Cc1cc2nc3c(=O)n(C4CCCCC4)c(=O)[nH]c3nc2cc1N | . | . | . | 27.9 | / | / | . | . | .
